Results on 1 molecule are retold here after ChEMBL document CHEMBL1127405, “Synthesis and antitumor evaluation of bis[(pivaloyloxy)methyl] 2'-deoxy-5-fluorouridine 5'-monophosphate (FdUMP): a strategy to introduce nucleotides into cells” (J Med Chem, 1994).

The test system of experiment [1] is Mus musculus. The experiment can be described thus: The compound was tested for increase in life span for mice implanted intraperitoneally with P-388/FU Leukemia cell line at 160 mg/kg. The experiment is classed as functional. The settings on record: P388, ip, route intraperitoneal. In short, it runs like this:
(§1)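 Male BDF1 mice, six per group, implanted ip with 1×10^6 P-388/0 or P-388/FU cells on day 0. Dosed ip daily for 5 days from 24 h post-implant, in saline or Emulphor 620 vehicle. Mice observed until death. %ILS = (T/C − 1)×100, from median survival of treated mice (T) versus saline-treated controls (C).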

Experiment [2] has as its system Mus musculus. The experiment can be described thus: The compound was tested for change in weight for mice implanted intraperitoneally with P-388/0 Leukemia cell line at 240 mg/kg. Conditions: route intraperitoneal. The experiment is classed as functional. In short, it runs like this: (§2)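 Male BDF1 mice inoculated ip on day 0 with 1 × 10^6 leukemia cells (six mice per group, average weight 22 g). Dosing ip once daily for 5 consecutive days starting 24 h after implantation. Fluoropyrimidine references in 0.9% saline; prodrugs formulated with Emulphor 620; vehicle controls 0.2 mL. Percent body weight change recorded per group.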

In experiment [3] the test system is Mus musculus. The experiment can be described thus: The compound was tested for change in weight for mice implanted intraperitoneally with P-388/FU Leukemia cell line at 360 mg/kg. Conditions: route intraperitoneal. The experiment is classed as functional. In short, it runs like this: as §2
Experiment [4] deals with Mus musculus. The experiment can be described thus: The compound was tested for increase in life span for mice implanted intraperitoneally with P-388/0 Leukemia cell line at 240 mg/kg. Format: functional. The settings on record: P388, ip, route intraperitoneal. In short, it runs like this:
as §1

Experiment [5] deals with Mus musculus. The experiment can be described thus: The compound was tested for mean survival time for 15 mice implanted Intraperitoneally with P-388/0 Leukemia cell line at 360 mg/kg. The experiment is classed as functional. Conditions: route intraperitoneal. The gist of the method: (§3)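 P-388/0 or P-388/FU cells (1×10^6) implanted ip into male BDF1 mice on day 0. Dosing was ip, daily for 5 consecutive days beginning 24 h later, in saline or Emulphor 620 vehicle. Six mice per treated group. Animals followed to death and median survival time recorded in days. The control group had 15 mice.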

The subject of experiment [6] is Mus musculus. The experiment can be described thus: The compound was tested for increase in life span for mice implanted intraperitoneally with P-388/0 Leukemia cell line at 160 mg/kg. The settings on record: P388, ip, route intraperitoneal. The experiment is classed as functional. In short, it runs like this: as §1
For experiment [7], the system named is Mus musculus. The experiment can be described thus: The compound was tested for mean survival time for 15 mice implanted Intraperitoneally with P-388/FU Leukemia cell line at 360 mg/kg. The experiment is classed as functional. The settings on record: route intraperitoneal. In short, it runs like this: as §3
Experiment [8] relates to CHO. The experiment can be described thus: The minimun drug concentration that gives rise to colonies containing fewer than 50 cells after incubation at 37 degree C against chinese hamster ovary cells 20 fold resistant to fluoroudine. The experiment is classed as functional, cell-based. The settings on record: Cricetulus griseus. In short, it runs like this:
(§4)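 About 200 cells per dish were grown as clones in drug at 0, 0.5, 1.5, 5, 10, 50 or 100 μM for 7 d at 37 °C in humidified CO2. Colonies were fixed with 10% formaldehyde and stained with 0.1% crystal violet. The value is the lowest tested concentration giving colonies of fewer than 50 cells.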

Experiment [9] has as its system Mus musculus. The experiment can be described thus: The compound was tested for increase in life span for mice implanted intraperitoneally with P-388/FU Leukemia cell line at 240 mg/kg. The experiment is classed as functional. Conditions: P388, ip, route intraperitoneal. In short, it runs like this:
as §1

Experiment [10] deals with Mus musculus. The experiment can be described thus: The compound was tested for increase in life span for mice implanted intraperitoneally with P-388/0 Leukemia cell line at 360 mg/kg. Format: functional. The settings on record: P388, ip, route intraperitoneal. In short, it runs like this: as §1
Experiment [11] has as its system Mus musculus. The experiment can be described thus: The compound was tested for change in weight for mice implanted intraperitoneally with P-388/0 Leukemia cell line at 360 mg/kg. Format: functional. The settings on record: route intraperitoneal. In short, it runs like this:
as §2

The subject of experiment [12] is Mus musculus. The experiment can be described thus: The compound was tested for mean survival time for 15 mice implanted Intraperitoneally with P-388/FU Leukemia cell line at 160 mg/kg. Format: functional. The settings on record: route intraperitoneal. The gist of the method:
as §3

The subject of experiment [13] is Mus musculus. The experiment can be described thus: The compound was tested for increase in life span for mice implanted intraperitoneally with P-388/FU Leukemia cell line at 360 mg/kg. Format: functional. The settings on record: P388, ip, route intraperitoneal. The gist of the method: as §1
The test system of experiment [14] is Mus musculus. The experiment can be described thus: The compound was tested for change in weight for mice implanted intraperitoneally with P-388/FU Leukemia cell line at 160 mg/kg. Format: functional. The settings on record: route intraperitoneal. In short, it runs like this:
as §2

Experiment [15] has as its system Mus musculus. The experiment can be described thus: The compound was tested for mean survival time for 15 mice implanted Intraperitoneally with P-388/FU Leukemia cell line at 240 mg/kg. The experiment is classed as functional. Conditions: route intraperitoneal. The gist of the method: as §3
The subject of experiment [16] is Mus musculus. The experiment can be described thus: The compound was tested for change in weight for mice implanted intraperitoneally with P-388/0 Leukemia cell line at 160 mg/kg. The experiment is classed as functional. Conditions: route intraperitoneal. In short, it runs like this: as §2
Experiment [17] concerns Mus musculus. The experiment can be described thus: The compound was tested for mean survival time for 15 mice implanted Intraperitoneally with P-388/0 Leukemia cell line at 240 mg/kg. The experiment is classed as functional. Conditions: route intraperitoneal. The gist of the method: as §3
For experiment [18], the system named is Mus musculus. The experiment can be described thus: The compound was tested for mean survival time for 15 mice implanted Intraperitoneally with P-388/0 Leukemia cell line at 160 mg/kg. The experiment is classed as functional. Conditions: route intraperitoneal. In short, it runs like this:
as §3

For experiment [19], the system named is CHO. The experiment can be described thus: The minimun drug concentration that gives rise to colonies containing fewer than 50 cells after incubation at 37 degree C against chinese hamster ovary cells. The experiment is classed as functional, cell-based. Conditions: Cricetulus griseus. In short, it runs like this:
as §4

In experiment [20] the test system is Mus musculus. The experiment can be described thus: The compound was tested for change in weight for mice implanted intraperitoneally with P-388/FU Leukemia cell line at 240 mg/kg. The experiment is classed as functional. The settings on record: route intraperitoneal. In short, it runs like this: as §2

Turning to `CC(=O)O[C@H]1C[C@H](n2cc(F)c(=O)[nH]c2=O)O[C@@H]1COP(=O)(OCOC(=O)C(C)(C)C)OCOC(=O)C(C)(C)C`, the ILS at 160 mg/kg with Mus musculus [1] and with Mus musculus [6] was 36% throughout. Besides, the Weight change is recorded as -15% in the experiment with Mus musculus [2]; -13% with Mus musculus [3]; -15% in the experiment with Mus musculus [11]; -9% in the experiment with Mus musculus [14]; -9% in the experiment on Mus musculus [16]; -12% with Mus musculus [20]. In addition, the ILS at 240 mg/kg in the experiment with Mus musculus [4] and in the experiment on Mus musculus [9] was 45% throughout. The MST was 20 days with Mus musculus [5]; 16 days with Mus musculus [7]; 15 days in the experiment with Mus musculus [12]; 16 days in the experiment with Mus musculus [15]; 16 days in the experiment on Mus musculus [17]; 15 days with Mus musculus [18]. In addition, the IC50 in the experiment on CHO [8] and in the experiment on CHO [19] was 5 µM throughout. For the same molecule, the ILS (as a rule, the gain in survival time of treated over control animals, in per cent) at 360 mg/kg amounted to 82% in the experiment with Mus musculus [10] and 45% in the experiment on Mus musculus [13].
